From ChEMBL document CHEMBL4038284, “Synthesis of novel quinoline-based 4,5-dihydro-1H-pyrazoles as potential anticancer, antifungal, antibacterial and antiprotozoal agents” (Eur J Med Chem, 2017)
≈ marks a conversion by molar mass, not a printed value. Calls of active or inactive are those of the source. The rule behind the calls is not given here.

What was measured:
OVCAR-8 = assay: Growth inhibition of human OVCAR8 cells at 10 uM incubated for 48 hrs by sulforhodamine B assay; type: functional, cell-based
Summary of the method: (§1)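 NCI 60-line panel, single 10 μM dose. Cells were grown in RPMI-1640 with 5% FBS and 2 mM L-glutamine and pre-incubated 24 h before compound addition (DMSO stock). Exposure was 48 h at 37 °C, 5% CO2. Cells were fixed with cold TCA (10% final), stained with 0.4% SRB, bound dye dissolved in 10 mM Tris base, A515 read. Growth was taken relative to time-zero and untreated control plates.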

HCT-15 = assay: Growth inhibition of human HCT15 cells at 10 uM incubated for 48 hrs by sulforhodamine B assay; type: functional, cell-based
Summary of the method: (§2)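 NCI 60-cell-line screen at a single 10 µM dose. Cells in RPMI-1640 with 5% FBS and 2 mM L-glutamine, pre-incubated 24 h, then treated for 48 h at 37 °C. TCA fixation, sulforhodamine B staining, absorbance at 515 nm. Percentage growth calculated against time-zero and untreated controls.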

SF-295 = assay: Growth inhibition of human SF295 cells at 10 uM incubated for 48 hrs by sulforhodamine B assay; type: functional, cell-based; summary of the method: as §1
HOP-62 = assay: Growth inhibition of human HOP62 cells at 10 uM incubated for 48 hrs by sulforhodamine B assay; type: functional, cell-based; summary of the method: as §2
T47D = assay: Growth inhibition of human T47D cells at 10 uM incubated for 48 hrs by sulforhodamine B assay; type: functional, cell-based
Summary of the method: (§3)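 NCI-60 single-dose screen at 10 µM for 48 h. Cells were grown in RPMI-1640 with 5% FBS and 2 mM L-glutamine and preincubated 24 h before compound. Time-zero plates were TCA-fixed at compound addition. After exposure, cells were TCA-fixed, stained with SRB and read at 515 nm. Percentage growth was calculated against time-zero and untreated-control absorbances.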

MOLT-4 = assay: Growth inhibition of human MOLT4 cells at 10 uM incubated for 48 hrs by sulforhodamine B assay; type: functional, cell-based; summary of the method: as §1
NCI-H522 = assay: Growth inhibition of human NCI-H522 cells at 10 uM incubated for 48 hrs by sulforhodamine B assay; type: functional, cell-based; summary of the method: as §1
Candida albicans = assay: Growth inhibition of Candida albicans ATCC 10231 at 31.25 ug/ml incubated for 48 hrs under dark condition by broth microdilution method relative to control; type: functional; conditions: ATCC 10231, 48 h, read-out: GI
Summary of the method: (§4)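 CLSI M27-A3 broth microdilution in RPMI-1640, DMSO ≤1%. Inoculum 1-5 × 10^3 CFU/mL. Incubated 48 h at 30 °C, dark. % inhibition = 100 − (OD405 test − sterility control)/(OD405 growth control − sterility control), with growth and sterility control wells. Triplicate.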

SNB-75 = assay: Growth inhibition of human SNB75 cells at 10 uM incubated for 48 hrs by sulforhodamine B assay; type: functional, cell-based; summary of the method: as §3
A498 = assay: Growth inhibition of human A498 cells at 10 uM incubated for 48 hrs by sulforhodamine B assay; type: functional, cell-based; summary of the method: as §2
MDA-MB-231 = assay: Growth inhibition of human MDA-MB-231 cells at 10 uM incubated for 48 hrs by sulforhodamine B assay; type: functional, cell-based; summary of the method: as §1
NCI/ADR-RES = assay: Growth inhibition of human NCI/ADR-RES cells at 10 uM incubated for 48 hrs by sulforhodamine B assay; type: functional, cell-based; summary of the method: as §1
U-251 = assay: Growth inhibition of human U251 cells at 10 uM incubated for 48 hrs by sulforhodamine B assay; type: functional, cell-based; summary of the method: as §3
SK-MEL-5 = assay: Growth inhibition of human SK-MEL-5 cells at 10 uM incubated for 48 hrs by sulforhodamine B assay; type: functional, cell-based; summary of the method: as §3
NCI-H322M = assay: Growth inhibition of human NCI-H322M cells at 10 uM incubated for 48 hrs by sulforhodamine B assay; type: functional, cell-based; summary of the method: as §1
DU-145 = assay: Growth inhibition of human DU145 cells at 10 uM incubated for 48 hrs by sulforhodamine B assay; type: functional, cell-based; summary of the method: as §2
BT-549 = assay: Growth inhibition of human BT549 cells at 10 uM incubated for 48 hrs by sulforhodamine B assay; type: functional, cell-based; summary of the method: as §2
Cryptococcus neoformans [1] = assay: Antifungal activity against Cryptococcus neoformans ATCC 32264 incubated for 48 hrs under dark condition by broth microdilution method; type: functional; conditions: ATCC 32264, 48 h
Summary of the method: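 CLSI M27-A3 broth microdilution in RPMI-1640, DMSO ≤1%, compounds at 250-0.98 µg/mL final. Inoculum 1-5 × 10^3 CFU/mL. Incubated 48 h at 30 °C in a moist dark chamber, read at OD405. MIC80 and MIC50 taken from % inhibition dose-response curves (mean ± SEM, triplicate). Amphotericin B was the positive control.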

EKVX = assay: Growth inhibition of human EKVX cells at 10 uM incubated for 48 hrs by sulforhodamine B assay; type: functional, cell-based; summary of the method: as §2
Klebsiella pneumoniae = assay: Antibacterial activity against carbapenemase positive Klebsiella pneumoniae BAA 1705 after 24 hrs by resazurin dye based microdilution assay; type: functional; conditions: BAA 1705, 24 h
Summary of the method: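 MIC taken as the lowest concentration giving visible inhibition and/or by resazurin (1 mg/mL). Gentamicin was the control. Run in duplicate, repeated at least three times.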

CAKI-1 = assay: Growth inhibition of human Caki1 cells at 10 uM incubated for 48 hrs by sulforhodamine B assay; type: functional, cell-based; summary of the method: as §2
786-0 = assay: Growth inhibition of human 786-0 cells at 10 uM incubated for 48 hrs by sulforhodamine B assay; type: functional, cell-based; summary of the method: as §2
Cryptococcus neoformans [2] = assay: Growth inhibition of Cryptococcus neoformans ATCC 32264 at 250 ug/ml incubated for 48 hrs under dark condition by broth microdilution method relative to control; type: functional; conditions: ATCC 32264, 48 h, read-out: GI; summary of the method: as §4
SK-MEL-2 = assay: Growth inhibition of human SK-MEL-2 cells at 10 uM incubated for 48 hrs by sulforhodamine B assay; type: functional, cell-based; summary of the method: as §3
HOP-92 = assay: Growth inhibition of human HOP92 cells at 10 uM incubated for 48 hrs by sulforhodamine B assay; type: functional, cell-based; summary of the method: as §1
SK-OV-3 = assay: Growth inhibition of human SKOV3 cells at 10 uM incubated for 48 hrs by sulforhodamine B assay; type: functional, cell-based; summary of the method: as §3
SF-268 = assay: Growth inhibition of human SF268 cells at 10 uM incubated for 48 hrs by sulforhodamine B assay; type: functional, cell-based; summary of the method: as §1
NCI-H23 = assay: Growth inhibition of human NCI-H23 cells at 10 uM incubated for 48 hrs by sulforhodamine B assay; type: functional, cell-based; summary of the method: as §1
Staphylococcus aureus = assay: Antibacterial activity against methicillin-resistant Staphylococcus aureus ATCC 43300 after 24 hrs by resazurin dye based microdilution assay; type: functional; conditions: ATCC 43300, 24 h
Summary of the method: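 Broth microdilution in Mueller Hinton broth, inoculum 5 × 10^5 – 8 × 10^5. Compound stocks diluted in MHB with 5% DMSO and 0.1% Tween 80. Incubation 24 h at 35-37 °C. MIC is the lowest concentration with visible growth inhibition and/or by resazurin (1 mg/mL) read-out. Gentamicin as control. Run in duplicate, replicated at least three times.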

Cryptococcus neoformans [3] = assay: Growth inhibition of Cryptococcus neoformans ATCC 32264 at 31.25 ug/ml incubated for 48 hrs under dark condition by broth microdilution method relative to control; type: functional; conditions: ATCC 32264, 48 h, read-out: GI; summary of the method: as §4
A549 = assay: Growth inhibition of human A549/ATCC cells at 10 uM incubated for 48 hrs by sulforhodamine B assay; type: functional, cell-based; summary of the method: as §2

SMILES | growth inhibition (GI) (OVCAR-8) | growth inhibition (GI) (HCT-15) | growth inhibition (GI) (SF-295) | growth inhibition (GI) (HOP-62) | growth inhibition (GI) (T47D) | growth inhibition (GI) (MOLT-4) | growth inhibition (GI) (NCI-H522) | inhibition of growth at 31.25 µg/mL (Candida albicans) [%] | growth inhibition (GI) (SNB-75) | growth inhibition (GI) (A498) | growth inhibition (GI) (MDA-MB-231) | growth inhibition (GI) (NCI/ADR-RES) | growth inhibition (GI) (U-251) | growth inhibition (GI) (SK-MEL-5) | growth inhibition (GI) (NCI-H322M) | growth inhibition (GI) (DU-145) | growth inhibition (GI) (BT-549) | MIC50 (Cryptococcus neoformans [1]) [µg/mL] | MIC80 (Cryptococcus neoformans [1]) [µg/mL] | growth inhibition (GI) (EKVX) | also measured
Clc1ccc(C2=NN(c3ccc(Cl)cc3)C(c3cccc(Nc4ccnc5cc(Cl)ccc45)c3)C2)cc1 (centres undefined) | inactive | inactive | inactive | inactive | inactive | inactive | inactive | 7.02 | inactive | inactive | inactive | inactive | inactive | inactive | inactive | inactive | inactive | 250 (≈ 460 µM) | ≥ 250 | inactive | MIC (Klebsiella pneumoniae): > 1000 µg/mL; growth inhibition (GI) (CAKI-1): inactive; growth inhibition (GI) (786-0): inactive; inhibition of growth at 250 µg/mL (Cryptococcus neoformans [2]): 53%; growth inhibition (GI) (SK-MEL-2): inactive; growth inhibition (GI) (HOP-92): inactive; growth inhibition (GI) (SK-OV-3): inactive; growth inhibition (GI) (SF-268): inactive; growth inhibition (GI) (NCI-H23): inactive; MIC (Staphylococcus aureus): > 1000 µg/mL; inhibition of growth at 31.25 µg/mL (Cryptococcus neoformans [3]): 24.3%; growth inhibition (GI) (A549): inactive
COc1ccc(C2=NN(c3ccc(Cl)cc3)C(c3cccc(Nc4ccnc5cc(Cl)ccc45)c3)C2)cc1 (centres undefined) | inactive | inactive | inactive | inactive | inactive | inactive | inactive | 1.19 | inactive | inactive | inactive | inactive | inactive | inactive | inactive | inactive | inactive | 250 (≈ 463 µM) | ≥ 250 | inactive | MIC (Klebsiella pneumoniae): > 1000 µg/mL; growth inhibition (GI) (CAKI-1): inactive; growth inhibition (GI) (786-0): inactive; inhibition of growth at 250 µg/mL (Cryptococcus neoformans [2]): 58.2%; growth inhibition (GI) (SK-MEL-2): inactive; growth inhibition (GI) (HOP-92): inactive; growth inhibition (GI) (SK-OV-3): inactive; growth inhibition (GI) (SF-268): inactive; growth inhibition (GI) (NCI-H23): inactive; MIC (Staphylococcus aureus): > 1000 µg/mL; inhibition of growth at 31.25 µg/mL (Cryptococcus neoformans [3]): 13.1%; growth inhibition (GI) (A549): inactive
